Active and inactive are the calls of the source. The calls are words filed in the database; no cut-off is given here.
What was measured:
[1] = target: T1, Toll-like receptor 9 (Mus musculus) (UniProt Q9EQU3); test: Activation of mouse TLR9 expressed in HEK293 cells assessed as NF-kappaB level at 0.1 ug/mL after 18 hrs by reporter gene assay; format: cell-based
T1 sequence (whole entry): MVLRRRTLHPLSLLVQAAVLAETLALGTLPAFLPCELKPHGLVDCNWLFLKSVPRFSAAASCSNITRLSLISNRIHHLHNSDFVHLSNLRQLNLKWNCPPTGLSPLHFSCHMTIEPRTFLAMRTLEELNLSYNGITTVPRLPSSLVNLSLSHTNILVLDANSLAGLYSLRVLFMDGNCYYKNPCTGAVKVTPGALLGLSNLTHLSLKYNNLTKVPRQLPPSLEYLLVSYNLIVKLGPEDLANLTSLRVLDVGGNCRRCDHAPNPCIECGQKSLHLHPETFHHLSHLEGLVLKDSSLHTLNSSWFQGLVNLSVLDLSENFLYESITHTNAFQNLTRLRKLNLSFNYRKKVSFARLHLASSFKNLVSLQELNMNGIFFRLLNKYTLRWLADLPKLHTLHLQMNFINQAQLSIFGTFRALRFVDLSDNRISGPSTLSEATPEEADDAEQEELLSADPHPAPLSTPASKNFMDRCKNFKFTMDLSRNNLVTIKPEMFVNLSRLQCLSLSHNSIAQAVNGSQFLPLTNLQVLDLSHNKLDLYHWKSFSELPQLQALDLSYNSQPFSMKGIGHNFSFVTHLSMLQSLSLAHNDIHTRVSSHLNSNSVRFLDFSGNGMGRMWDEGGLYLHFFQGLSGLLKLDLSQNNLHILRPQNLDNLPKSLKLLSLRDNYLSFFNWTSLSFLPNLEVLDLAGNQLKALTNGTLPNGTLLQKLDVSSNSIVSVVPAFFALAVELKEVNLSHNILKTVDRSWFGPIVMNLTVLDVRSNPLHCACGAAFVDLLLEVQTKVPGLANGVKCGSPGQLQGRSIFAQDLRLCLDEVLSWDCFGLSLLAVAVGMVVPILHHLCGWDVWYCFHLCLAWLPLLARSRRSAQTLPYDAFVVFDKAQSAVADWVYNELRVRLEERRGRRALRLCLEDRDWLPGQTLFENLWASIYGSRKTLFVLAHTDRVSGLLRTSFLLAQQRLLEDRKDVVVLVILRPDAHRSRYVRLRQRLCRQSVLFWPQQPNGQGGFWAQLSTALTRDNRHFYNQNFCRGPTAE
How it was run: (§1)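 HEK293 cells stably expressing mouse TLR9 were transiently transfected with a SEAP reporter for 6 h, then stimulated with ODN at 0.1, 0.3 or 1 μg/mL for 18 h. Reporter expression is given as fold change in NF-κB activity over medium. Representative of two independent experiments.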

[2] = target: T1, Toll-like receptor 9 (Mus musculus); test: Activation of mouse TLR9 expressed in HEK293 cells assessed as NF-kappaB level at 0.3 ug/mL after 18 hrs by reporter gene assay; format: cell-based; how it was run: as §1
[3] = system: J774; test: Activation of NF-kappaB in mouse J774 cells at 2.5 ug/ml after 1 hr by EMSA; format: cell-based
How it was run: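 Murine J774 macrophages in DMEM with 10% FBS and antibiotics, plated at 5×10^6 cells/well. ODNs were given alone or together for 1 h. For inhibition, the agonist ODN at 0.5 μg/mL was co-incubated with the modified ODN at 2.5 μg/mL. Nuclear extracts were resolved by EMSA on native polyacrylamide gels and read by autoradiography.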

[4] = system: Splenocyte; test: Inhibition of 5'-CTATCTGACGTTCTCTGT-3'-induced IL12 secretion in C57BL/6 mouse splenocytes at 4 ug/ml after 24 hrs by sandwich ELISA; format: functional, cell-based
How it was run: (§2)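 Splenocytes from 5–8-week C57BL/6 mice, 5 × 10^6 cells/mL in RPMI complete medium, were co-incubated with the TLR9 agonist ODN (1 µg/mL) plus test ODN at 1 or 4 µg/mL, or over a concentration series, at 37 °C for 24 h. Supernatant IL-12 or IL-6 was measured by sandwich ELISA. Runs were done in duplicate, with three independent experiments.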

[5] = system: Splenocyte; test: Inhibition of 5'-CTATCTGACGTTCTCTGT-3'-induced IL6 secretion in C57BL/6 mouse splenocytes at 4 ug/ml after 24 hrs by sandwich ELISA; format: functional, cell-based; how it was run: as §2
[6] = system: Mus musculus; test: Immunostimulatory activity in C57BL/6 mouse assessed as induction of MIP-1alpha level in serum at 2 mg/kg, sc after 2 hrs by Luminex multiplex assay; format: functional, organism-based; design: dose 2 mg/kg
How it was run: (§3)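 Female C57BL/6 mice, 5–6 weeks old, n = 3, received a single 2 mg/kg subcutaneous ODN injection in the right flank. Blood was taken by retro-orbital bleeding 2 h later. Naive mice served as baseline. Representative of three experiments.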

[7] = system: Mus musculus; test: Immunostimulatory activity in C57BL/6 mouse assessed as induction of MCP1 level in serum at 2 mg/kg, sc after 2 hrs by Luminex multiplex assay; format: functional, organism-based; design: dose 2 mg/kg; how it was run: as §3
[8] = system: Mus musculus; test: Immunostimulatory activity in C57BL/6 mouse assessed as induction of KC level in serum at 2 mg/kg, sc after 2 hrs by Luminex multiplex assay; format: functional, organism-based; design: dose 2 mg/kg; how it was run: as §3
[9] = system: Mus musculus; test: Immunostimulatory activity in C57BL/6 mouse assessed as inhibition of 5'-CTATCTGACGTTCTCTGT-3'-induced TNFalpha production in serum at 2 mg/kg, sc administered 24 hrs prior to 5'-CTATCTGACGTTCTCTGT-3' challenge measured after 2 hrs by Luminex multiplex assay; format: functional, organism-based; design: dose 2 mg/kg
How it was run: (§4)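 C57BL/6 mice received 2 mg/kg ODN sc in one flank. After 24 h, the TLR9 agonist ODN was given at 0.5 mg/kg sc in the opposite flank. Blood was drawn 2 h later and serum cytokines/chemokines were quantified by Luminex multiplex assay. Percent inhibition was taken against the agonist alone. Representative of three experiments.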

[10] = system: Mus musculus; test: Immunostimulatory activity in C57BL/6 mouse assessed as inhibition of 5'-CTATCTGACGTTCTCTGT-3'-induced IL10 production in serum at 2 mg/kg, sc administered 24 hrs prior to 5'-CTATCTGACGTTCTCTGT-3' challenge measured after 2 hrs by Luminex multiplex assay; format: functional, organism-based; design: dose 2 mg/kg; how it was run: as §4
[11] = system: Mus musculus; test: Immunostimulatory activity in C57BL/6 mouse assessed as inhibition of 5'-CTATCTGACGTTCTCTGT-3'-induced KC production in serum at 2 mg/kg, sc administered 24 hrs prior to 5'-CTATCTGACGTTCTCTGT-3' challenge measured after 2 hrs by Luminex multiplex assay; format: functional, organism-based; design: dose 2 mg/kg; how it was run: as §4
[12] = system: Mus musculus; test: Immunostimulatory activity in C57BL/6 mouse assessed as inhibition of 5'-CTATCTGACGTTCTCTGT-3'-induced IL12 production in serum at 2 mg/kg, sc administered 24 hrs prior to 5'-CTATCTGACGTTCTCTGT-3' challenge measured after 2 hrs by sandwich ELISA; format: functional; details: C57BL/6, sc, route subcutaneous
How it was run: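 C57BL/6 mice were pretreated sc in the right flank with 2, 5 or 10 mg/kg ODN. After 24 h, the TLR9 agonist ODN was given at 0.5 mg/kg sc in the left flank. Serum IL-12 was measured by ELISA 2 h later. Representative of two experiments.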

SMILES	Activity [1]	Activity [2]	Activity [3]	Activity [4]	Activity [5]	Activity [6]	Activity [7]	Activity [8]	Activity [9]	Activity [10]	Activity [11]	inhibition in vivo at 2 mg/kg [12] [%]
Cc1cn([C@@H]2O[C@H](COP(=O)(S)O[C@H]3C[C@H](n4ccc(N)nc4=O)O[C@@H]3COP(=O)(S)O[C@H]3C[C@H](n4cc(C)c(=O)[nH]c4=O)O[C@@H]3COP(=O)(S)O[C@H]3C[C@H](n4ccc(N)nc4=O)O[C@@H]3COP(=O)(S)O[C@H]3C[C@H](n4cc(C)c(=O)[nH]c4=O)O[C@@H]3COP(=O)(S)O[C@H]3C[C@H](n4cc(C)c(=O)[nH]c4=O)O[C@@H]3COP(=O)(S)O[C@H]3C[C@H](n4cnc5c(=O)[nH]c(N)nc54)O[C@@H]3COP(=O)(S)O[C@H]3C[C@H](n4ccc(N)nc4=O)O[C@@H]3COP(=O)(S)O[C@H]3C[C@H](n4cnc5c(N)ncnc54)O[C@@H]3COP(=O)(S)O[C@H]3C[C@H](n4cnc5c(=O)[nH]c(N)nc54)O[C@@H]3COP(=O)(S)O[C@H]3C[C@H](n4cc(C)c(=O)[nH]c4=O)O[C@@H]3COP(=O)(S)O[C@H]3C[C@H](n4ccc(N)nc4=O)O[C@@H]3COP(=O)(S)O[C@H]3C[C@H](n4cc(C)c(=O)[nH]c4=O)O[C@@H]3COP(=O)(S)O[C@H]3C[C@H](n4cnc5c(N)ncnc54)O[C@@H]3COP(=O)(S)O[C@H]3C[C@H](n4cc(C)c(=O)[nH]c4=O)O[C@@H]3COP(=O)(S)O[C@@H]3C[C@@H](n4ccc(N)nc4=O)O[C@H]3CO)[C@@H](OP(=O)(S)OC[C@H]3O[C@@H](n4cnc5c(=O)[nH]c(N)nc54)C[C@@H]3OP(=O)(S)OC[C@H]3O[C@@H](n4cc(C)c(=O)[nH]c4=O)C[C@@H]3O)[C@H]2O)c(=O)[nH]c1=O (some centres not stated)	inactive	inactive	inactive	Active	Active	inactive	inactive	inactive	Active	Active	Active	50
COC1[C@H](n2cc(C)c(N)nc2=O)O[C@H](COP(=O)(S)O[C@H]2C[C@H](n3cnc4c(N)ncnc43)O[C@@H]2COP(=O)(S)O[C@H]2C[C@H](n3cnc4c(=O)[nH]c(N)nc43)O[C@@H]2COP(=O)(S)O[C@H]2C[C@H](n3cc(C)c(=O)[nH]c3=O)O[C@@H]2COP(=O)(S)O[C@H]2C[C@H](n3ccc(N)nc3=O)O[C@@H]2COP(=O)(S)O[C@H]2C[C@H](n3cc(C)c(=O)[nH]c3=O)O[C@@H]2COP(=O)(S)O[C@H]2C[C@H](n3cnc4c(N)ncnc43)O[C@@H]2COP(=O)(S)O[C@H]2C[C@H](n3cc(C)c(=O)[nH]c3=O)O[C@@H]2COP(=O)(S)O[C@H]2C[C@H](n3ccc(N)nc3=O)O[C@@H]2CO)[C@H]1OP(=O)(S)OC[C@H]1O[C@@H](n2cnc3c(=O)[nH]c(N)nc32)C[C@@H]1OP(=O)(S)OC[C@H]1O[C@@H](n2cc(C)c(=O)[nH]c2=O)C[C@@H]1OP(=O)(S)OC[C@H]1O[C@@H](n2cc(C)c(=O)[nH]c2=O)C[C@@H]1OP(=O)(S)OC[C@H]1O[C@@H](n2ccc(N)nc2=O)C[C@@H]1OP(=O)(S)OC[C@H]1O[C@@H](n2cc(C)c(=O)[nH]c2=O)C[C@@H]1OP(=O)(S)OC[C@H]1O[C@@H](n2ccc(N)nc2=O)C[C@@H]1OP(=O)(S)OC[C@H]1O[C@@H](n2cc(C)c(=O)[nH]c2=O)C[C@@H]1OP(=O)(S)OC[C@H]1O[C@@H](n2cnc3c(=O)[nH]c(N)nc32)C[C@@H]1OP(=O)(S)OC[C@H]1O[C@@H](n2cc(C)c(=O)[nH]c2=O)C[C@@H]1O (some centres not stated)	inactive	inactive	inactive			inactive	inactive	inactive	Active	Active	Active	50
COC1[C@H](n2cnc3c(=O)[nH]c(N)nc32)O[C@H](COP(=O)(S)O[C@H]2C[C@H](n3cc(C)c(N)nc3=O)O[C@@H]2COP(=O)(S)O[C@H]2C[C@H](n3cnc4c(N)ncnc43)O[C@@H]2COP(=O)(S)O[C@H]2C[C@H](n3cnc4c(=O)[nH]c(N)nc43)O[C@@H]2COP(=O)(S)O[C@H]2C[C@H](n3cc(C)c(=O)[nH]c3=O)O[C@@H]2COP(=O)(S)O[C@H]2C[C@H](n3ccc(N)nc3=O)O[C@@H]2COP(=O)(S)O[C@H]2C[C@H](n3cc(C)c(=O)[nH]c3=O)O[C@@H]2COP(=O)(S)O[C@H]2C[C@H](n3cnc4c(N)ncnc43)O[C@@H]2COP(=O)(S)O[C@H]2C[C@H](n3cc(C)c(=O)[nH]c3=O)O[C@@H]2COP(=O)(S)O[C@H]2C[C@H](n3ccc(N)nc3=O)O[C@@H]2CO)[C@H]1OP(=O)(S)OC[C@H]1O[C@@H](n2cc(C)c(=O)[nH]c2=O)C[C@@H]1OP(=O)(S)OC[C@H]1O[C@@H](n2cc(C)c(=O)[nH]c2=O)C[C@@H]1OP(=O)(S)OC[C@H]1O[C@@H](n2ccc(N)nc2=O)C[C@@H]1OP(=O)(S)OC[C@H]1O[C@@H](n2cc(C)c(=O)[nH]c2=O)C[C@@H]1OP(=O)(S)OC[C@H]1O[C@@H](n2ccc(N)nc2=O)C[C@@H]1OP(=O)(S)OC[C@H]1O[C@@H](n2cc(C)c(=O)[nH]c2=O)C[C@@H]1OP(=O)(S)OC[C@H]1O[C@@H](n2cnc3c(=O)[nH]c(N)nc32)C[C@@H]1OP(=O)(S)OC[C@H]1O[C@@H](n2cc(C)c(=O)[nH]c2=O)C[C@@H]1O (some centres not stated)	inactive	inactive	inactive			inactive	inactive	inactive	Active	Active	Active	14

— ChEMBL document CHEMBL1152452, “Modifications incorporated in CpG motifs of oligodeoxynucleotides lead to antagonist activity of toll-like receptors 7 and 9” (2009)
